According to ChEMBL document CHEMBL4219179, “Small-molecules that bind to the ubiquitin-binding motif of REV1 inhibit REV1 interaction with K164-monoubiquitinated PCNA and suppress DNA damage tolerance” (Bioorg Med Chem, 2018):
Activity calls are given as the source filed them. No cut-off for these calls is given here.

Key:
[1] = Inhibition of biotin/Avi-tagged UbPCNA binding to recombinant human N-terminal His-tagged REV1 deletion mutant BRCT/UBM1/UBM2 domain expressed in Escherichia coli BL21(DE3) measured after 1 hr by AlphaScreen assay
How it was run: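 AlphaScreen with 200 nM biotin-AviTag-Ub-PCNA (enzymatically K164-ubiquitinated) and 40 nM N-His REV1 in PBS pH 7.4, 0.1% BSA, 0.05% Tween-20, with serial compound dilutions. Ni-chelate acceptor beads added, streptavidin donor beads after 1 h, read 1 h later; dose-response fitted on final concentrations.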

[2] = target: T1, DNA repair protein REV1 (Homo sapiens) (UniProt Q9UBZ9); test: Binding affinity to recombinant human REV1 UBM1/UBM2 domain (137 residues) expressed in Escherichia coli BL21(DE3) assessed as increase in NOE peaks at 200 uM by STD NMR spectral analysis
T1 sequence (whole entry): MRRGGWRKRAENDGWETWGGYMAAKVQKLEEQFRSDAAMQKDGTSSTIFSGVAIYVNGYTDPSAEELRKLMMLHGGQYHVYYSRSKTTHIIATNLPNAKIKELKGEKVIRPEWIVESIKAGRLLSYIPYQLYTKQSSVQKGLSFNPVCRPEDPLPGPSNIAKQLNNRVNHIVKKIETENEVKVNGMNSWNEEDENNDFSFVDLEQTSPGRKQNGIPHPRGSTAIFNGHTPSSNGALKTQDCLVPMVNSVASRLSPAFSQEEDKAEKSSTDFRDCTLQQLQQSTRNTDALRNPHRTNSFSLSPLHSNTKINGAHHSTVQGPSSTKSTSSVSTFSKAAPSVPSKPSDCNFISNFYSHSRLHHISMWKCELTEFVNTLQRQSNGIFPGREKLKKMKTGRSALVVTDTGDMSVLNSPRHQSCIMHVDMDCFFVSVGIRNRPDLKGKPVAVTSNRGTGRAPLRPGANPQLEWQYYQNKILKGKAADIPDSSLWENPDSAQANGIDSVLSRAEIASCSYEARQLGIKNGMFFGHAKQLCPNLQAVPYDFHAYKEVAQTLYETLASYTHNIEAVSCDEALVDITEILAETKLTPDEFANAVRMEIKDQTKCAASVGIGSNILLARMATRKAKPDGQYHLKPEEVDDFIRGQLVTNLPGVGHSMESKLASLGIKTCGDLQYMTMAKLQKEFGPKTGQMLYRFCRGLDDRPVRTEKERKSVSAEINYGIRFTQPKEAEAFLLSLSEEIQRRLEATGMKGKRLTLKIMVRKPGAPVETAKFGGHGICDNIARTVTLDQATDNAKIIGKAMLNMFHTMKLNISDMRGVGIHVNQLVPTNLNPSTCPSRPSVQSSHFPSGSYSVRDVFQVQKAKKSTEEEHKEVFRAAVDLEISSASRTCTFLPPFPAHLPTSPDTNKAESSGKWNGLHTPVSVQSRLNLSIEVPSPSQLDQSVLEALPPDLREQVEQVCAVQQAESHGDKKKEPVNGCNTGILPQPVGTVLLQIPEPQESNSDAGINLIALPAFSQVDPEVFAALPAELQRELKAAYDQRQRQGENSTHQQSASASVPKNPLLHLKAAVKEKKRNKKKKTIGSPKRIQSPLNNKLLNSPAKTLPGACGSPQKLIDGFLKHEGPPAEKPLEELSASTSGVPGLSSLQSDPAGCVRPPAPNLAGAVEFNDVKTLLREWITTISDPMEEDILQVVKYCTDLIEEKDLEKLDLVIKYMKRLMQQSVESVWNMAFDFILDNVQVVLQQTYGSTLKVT
How it was run: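 STD NMR at 280 K with 10 µM protein and 200 µM compound. Saturation by a train of 30 ms Gaussian pulses for 4 s, on resonance at 0 ppm and off resonance at -40 ppm; 256 on/off FIDs recorded. REV1 UBM1-UBM2 expressed as for REV1 (His-tagged, Ni-NTA), tag removed by […].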

[3] = target: T1, DNA repair protein REV1 (Homo sapiens); test: Binding affinity to recombinant human REV1 UBM2 domain assessed as chemical shift changes by [1H,15N]-HSQC NMR spectral analysis
How it was run: (§1)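 15N-labeled REV1 UBM2 in 20 mM sodium phosphate pH 7.0, 100 mM NaCl, titrated at protein:compound ratios 1:2, 1:4, 1:6, 1:8 and 1:10. 1H and 15N shifts of displaced peaks tracked at each point; weighted average shift δav(NH) = [(δH² + (δN/5)²)/2]^1/2 per backbone amide.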

[4] = Solubility of the compound in sodium phosphate buffer at pH 7; assay type: physicochemical
[5] = tested on: U2OS; test: Cytotoxicity against human U2OS cells expressing EGFP-tagged REV1 (unknown origin) at 150 uM; assay type: cell-based
[6] = target: T1, DNA repair protein REV1 (Homo sapiens); test: Binding affinity to recombinant human REV1 UBM2 domain assessed as chemical shift perturbations on alpha-helix at REV1 UBM2 to compound molar ratio of 1:10 by [1H,15N]-HSQC NMR spectral analysis; how it was run: as §1
[7] = target: T1, DNA repair protein REV1 (Homo sapiens); test: Inhibition of REV1 in human WTK1 cells assessed as suppression of 0 to 128 J/m2 UV light-induced HPRT gene mutation by measuring reduction in number of resistant clones at 150 uM dosed Immediately following UVC treatment and measured after 21 hrs
How it was run: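 WTK-1 cells cleansed (CHAT, then THC) and conditioned in horse serum; 2×10^6 cells given UVC 0–128 J/m², then DMSO or 150 µM compound for 21 h. Survival plated at 1.6 cells/well (PE0, PE6). After 5 days' expression, 5,000 cells/well in 0.5 µg/mL 6-thioguanine; colonies scored after 11–12 days; mutation frequency normalized to plating efficiency.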

[8] = target: T1, DNA repair protein REV1 (Homo sapiens); test: (§2) Inhibition of REV1 in human U2OS cells assessed as potentiation of 4-hydroxycyclophosphamide-induced cytotoxicity by measuring reduction in colony formation at 75 uM incubated for 24 hrs after 24 hrs 4-hydroxycyclophosphamide-exposure followed by culture medium replacement with fresh medium and measured after 7 days by crystal violet staining based assay relative to control; assay type: cell-based
How it was run: (§3)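 U2OS cells, 300 per well, settled overnight, then given cisplatin or 4-hydroxycyclophosphamide at the stated final level. After 24 h, compound or DMSO added; medium replaced after another 24 h and cells grown 7 days. Formaldehyde fixation, 0.5% crystal violet staining, colonies of more than ~40 cells counted; triplicates, survival set to 1 for vehicle (saline for cisplatin, DMSO for 4-HC).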

[9] = target: T1, DNA repair protein REV1 (Homo sapiens); test: Inhibition of REV1 in human HeLa cells assessed as reduction in 2.5 J/m2 UV light-induced cyclopyrimidine dimer removal at 150 uM by epi-fluorescence microscopic analysis; assay type: cell-based
How it was run: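 HeLa cells on coverslips given 0 or 2.5 J/m² UVC (254 nm), then DMSO or 150 µM compound. Fixed at time points up to 24 h, denatured in 2 M HCl and stained with anti-CPD (TDM-2). Epifluorescence mean green intensity per DAPI-defined nucleus; two-tailed t-test.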

[10] = target: T1, DNA repair protein REV1 (Homo sapiens); test: Inhibition of UbPCNA binding to EGFP-tagged REV1 (unknown origin) expressed in human U2OS cells assessed as reduction in cisplatin-induced recruitment of EGFP-REV1 to PCNA foci on chromatin at 150 uM treated after 3.5 hrs cisplatin exposure and measured 6 hrs after post dose by immunostaining based confocal microscopic analysis; assay type: cell-based
How it was run: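 U2OS cells transfected with pEGFP-REV1. Two days later, 33 µM cisplatin for 3.5 h, then released into DMSO or 150 µM compound for 6 h. CSK/Triton pre-extraction, PFA fixation, methanol, PCNA (PC10) immunostain, confocal imaging. Pearson coefficient of PCNA vs REV1 per DAPI-defined nucleus; n=32–37 cells, two-tailed t-test.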

[11] = tested on: U2OS; test: Cytotoxicity against human U2OS cells assessed as reduction in colony formation at 75 uM incubated for 24 hrs followed by culture medium replacement with fresh medium and measured after 7 days by crystal violet staining based assay relative to control; assay type: cell-based; how it was run: as §3
[12] = target: T1, DNA repair protein REV1 (Homo sapiens); test: as §2, with “cisplatin-induced” for “4-hydroxycyclophosphamide-induced”, “cisplatin exposure” for “4-hydroxycyclophosphamide-exposure”; assay type: cell-based; how it was run: as §3

SMILES | IC50 [1] [µM] | Activity [2] | Activity [3] | solubility [4] | Activity [5] | Activity [6] | inhibition [7] | fold change (FC) [8] | inhibition [9] | inhibition [10] | fold change (FC) [11] | fold change (FC) [12]
Cl.O=C(CCc1cc(I)c(Oc2ccc(O)cc2)c(I)c1)N1CCNCC1 | 9.7 | Active | Dose-dependent effect | Soluble | Toxic | Active |  |  |  |  |  | 
O=C1CN(C(=O)CCc2cc(I)c(Oc3ccc(O)cc3)c(I)c2)CCN1 | 3.4 | Active |  | Insoluble |  |  | Active | 10 | Active | Active | 2 | 10
